Laboratory results as given in article PMC4266334 (Journal of Medicinal Chemistry, 2014).

Legend:
[1] = tested on: leukemia Jurkat-T; experiment: MTT toxicity assay, Jurkat; format: cell-based, human; conditions: read-out: IC50 Jurkat, 24 h incubation, mean ± SD (n = 4)
In short: (§1)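 Cells were seeded at 5 × 10^4/well for Jurkat or 10^4/well for adherent lines, which attached 24 h. Test compound was added at several concentrations in triplicate for 24 h at 37 °C, 5% CO2, and read by modified MTT reduction.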

[2] = tested on: lung A549; experiment: MTT toxicity assay, A549; format: cell-based, human; conditions: read-out: IC50 A549, 24 h incubation, mean ± SD (n = 4)
In short: (§2)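 Adherent cells (10^4/well) attached for 24 h, then test compound was added at several concentrations in triplicate for 24 h at 37 °C, 5% CO2. Proliferation was read by a modified MTT-reduction method.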

[3] = tested on: prostate DU-145; experiment: MTT toxicity assay, DU-145; format: cell-based, human; conditions: read-out: IC50 DU-145, 24 h incubation, mean ± SD (n = 4)
In short: as §1

[4] = tested on: pancreas MiaPaca2; experiment: MTT toxicity assay, MiaPaca2; format: cell-based, human; conditions: read-out: IC50 MiaPaca2, 24 h incubation, mean ± SD (n = 4)
In short: as §1

[5] = tested on: triple negative breast MDA-MB-231; experiment: MTT toxicity assay, MDA-MB-231; format: cell-based, human; conditions: read-out: IC50 MDA-MB-231, 24 h incubation, mean ± SD (n = 4)
[6] = tested on: nontumorigenic human embryonic kidney cells HEK293T; experiment: MTT toxicity assay, HEK-293T; format: cell-based; conditions: read-out: IC50 HEK-293T, 24 h incubation, mean ± SD (n = 4)
In short: as §2

[7] = tested on: human renal proximal tubular cells (RPTC); experiment: XTT assay for RPTC cells; format: cell-based; conditions: read-out: IC50 RPTC; XTT assay 24 h
In short: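 Primary human renal proximal tubular cells were grown in RenaLife medium (0.5% FBS, growth factors) at 37 °C, 5% CO2. They were seeded at 5 × 10^3/well and grown 24 h. Test compound from fresh aqueous stock was given at 0.1–200 μM final for 24 h. XTT absorbance was read at 450 nm and survival calculated against untreated cells. IC50 is mean ± SE of at least two experiments in triplicate.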

[8] = tested on: plasmid (pBR322) DNA; experiment: Electrophoresis mobility shift assay; format: binding; conditions: 37 °C, 20 h, Tris/HCl buffer, up to drug/DNA ratio 2.0
In short: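 pBR322 DNA (20 μg/mL) in 5 mM Tris/HCl, 50 mM NaClO4, pH 7.39 was incubated with test compound at 0.25–2.0 metal complex:DNA bp. Incubation was 37 °C, 20 h, in the dark, with free DNA and cisplatin-DNA controls. Samples ran on 1% agarose in TAE for 1.5 h at 80 V and were stained 30 min with GelRed.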

`N.N.[Cl][Pt][Cl]` [cisplatin] gave an IC50 [1] of 10.8 ± 1.2 µM, an IC50 [2] of 114 ± 9.1 µM and an IC50 [3] of 112 ± 33 µM. The IC50 [4] was 76.5 ± 7.4 µM, the IC50 [5] was 131 ± 18 µM and the IC50 [6] was 69 ± 6.7 µM. The IC50 [7] was 46.4 ± 2.46 µM and the “effect on electrophoretic mobility of plasmid pBR322” value [8] was “both increase and decrease the mobility of the OC and the CCC forms”.
